Reference: ChEMBL document CHEMBL4689842, “EUbOPEN Chemogenomics Library wave 1” (2021)

Tested on: HEK-293T
Assay: Multiplex assay against HEK293T;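 on Population Tubulin-Different-Phenotype (%): share of the cells with healthy nuclei that show this phenotype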
Format: toxicity, cell-based
Conditions: human
Outline: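 With compound added, live cells were imaged on a CQ1 microscope at 37°C and 5% CO2; staining with Hoechst33342, BioTracker Green Microtubule Cytoskeleton Dye, MitoTracker Red and Annexin V Alexa Fluor 680 had been done at seeding. The CellPathfinder machine-learning gating scheme split cells into Hoechst high-intensity objects or normal cells, normal cells into healthy, pyknosed or fragmented nuclei, and pyknosed cells into mitotic or apoptotic. The tubulin, mitochondrial-mass and membrane-permeability phenotypes are per cents of healthy-nucleus cells.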

[1] = 12 h, 1 µM, compound concentration 1 uM, replicate 1
[2] = 12 h, 1 µM, compound concentration 1 uM, replicate 2
[3] = 12 h, 10 µM, compound concentration 10 uM, replicate 1
[4] = 12 h, 10 µM, compound concentration 10 uM, replicate 2
[5] = 24 h, 1 µM, compound concentration 1 uM, replicate 1
[6] = 24 h, 1 µM, compound concentration 1 uM, replicate 2
[7] = 24 h, 10 µM, compound concentration 10 uM, replicate 1
[8] = 24 h, 10 µM, compound concentration 10 uM, replicate 2
[9] = 48 h, 1 µM, compound concentration 1 uM, replicate 1
[10] = 48 h, 1 µM, compound concentration 1 uM, replicate 2
[11] = 48 h, 10 µM, compound concentration 10 uM, replicate 1
[12] = 48 h, 10 µM, compound concentration 10 uM, replicate 2

SMILES: O=C(Nc1ccc(-c2ccnc(Nc3ccc(N4CCOCC4)cc3)n2)cc1)[C@@H]1CCCN1
- Population Apoptotic (%) [1]: 46%
- Population Fragmented Nuclei (%) [1]: 9%
- Population Healthy Nuclei (%) [1]: 34%
- Population Hoechst High Intensity Objects (%) [1]: 11%
- Population Membrane Permeable-Phenotype (%) [1]: 2%
- Population Mitochondria Different-Phenotype (%) [1]: 77%
- Population Mitotic Cells (%) [1]: 53%
- Population Normal (%) [1]: 88%
- Population Pyknosed Nuclei (%) [1]: 56%
- Population Tubulin-Different-Phenotype (%) [1]: 50%
- Total Cell Count [1]: 289
- Population Apoptotic (%) [2]: 13%
- Population Fragmented Nuclei (%) [2]: 2%
- Population Healthy Nuclei (%) [2]: 45%
- Population Hoechst High Intensity Objects (%) [2]: 4%
- Population Membrane Permeable-Phenotype (%) [2]: 12%
- Population Mitochondria Different-Phenotype (%) [2]: 19%
- Population Mitotic Cells (%) [2]: 86%
- Population Normal (%) [2]: 95%
- Population Pyknosed Nuclei (%) [2]: 51%
- Population Tubulin-Different-Phenotype (%) [2]: 30%
- Total Cell Count [2]: 246
- Population Apoptotic (%) [3]: 54%
- Population Fragmented Nuclei (%) [3]: 16%
- Population Healthy Nuclei (%) [3]: 17%
- Population Hoechst High Intensity Objects (%) [3]: 18%
- Population Membrane Permeable-Phenotype (%) [3]: 0%
- Population Mitochondria Different-Phenotype (%) [3]: 96%
- Population Mitotic Cells (%) [3]: 45%
- Population Normal (%) [3]: 81%
- Population Pyknosed Nuclei (%) [3]: 65%
- Population Tubulin-Different-Phenotype (%) [3]: 100%
- Total Cell Count [3]: 232
- Population Apoptotic (%) [4]: 27%
- Population Fragmented Nuclei (%) [4]: 12%
- Population Healthy Nuclei (%) [4]: 15%
- Population Hoechst High Intensity Objects (%) [4]: 4%
- Population Membrane Permeable-Phenotype (%) [4]: 12%
- Population Mitochondria Different-Phenotype (%) [4]: 62%
- Population Mitotic Cells (%) [4]: 72%
- Population Normal (%) [4]: 95%
- Population Pyknosed Nuclei (%) [4]: 72%
- Population Tubulin-Different-Phenotype (%) [4]: 91%
- Total Cell Count [4]: 163
- Population Apoptotic (%) [5]: 51%
- Population Fragmented Nuclei (%) [5]: 10%
- Population Healthy Nuclei (%) [5]: 52%
- Population Hoechst High Intensity Objects (%) [5]: 12%
- Population Membrane Permeable-Phenotype (%) [5]: 1%
- Population Mitochondria Different-Phenotype (%) [5]: 75%
- Population Mitotic Cells (%) [5]: 48%
- Population Normal (%) [5]: 87%
- Population Pyknosed Nuclei (%) [5]: 36%
- Population Tubulin-Different-Phenotype (%) [5]: 51%
- Total Cell Count [5]: 337
- Population Apoptotic (%) [6]: 17%
- Population Fragmented Nuclei (%) [6]: 3%
- Population Healthy Nuclei (%) [6]: 63%
- Population Hoechst High Intensity Objects (%) [6]: 3%
- Population Membrane Permeable-Phenotype (%) [6]: 6%
- Population Mitochondria Different-Phenotype (%) [6]: 21%
- Population Mitotic Cells (%) [6]: 82%
- Population Normal (%) [6]: 96%
- Population Pyknosed Nuclei (%) [6]: 32%
- Population Tubulin-Different-Phenotype (%) [6]: 46%
- Total Cell Count [6]: 303
- Population Apoptotic (%) [7]: 57%
- Population Fragmented Nuclei (%) [7]: 18%
- Population Healthy Nuclei (%) [7]: 24%
- Population Hoechst High Intensity Objects (%) [7]: 12%
- Population Membrane Permeable-Phenotype (%) [7]: 1%
- Population Mitochondria Different-Phenotype (%) [7]: 98%
- Population Mitotic Cells (%) [7]: 42%
- Population Normal (%) [7]: 87%
- Population Pyknosed Nuclei (%) [7]: 56%
- Population Tubulin-Different-Phenotype (%) [7]: 98%
- Total Cell Count [7]: 242
- Population Apoptotic (%) [8]: 32%
- Population Fragmented Nuclei (%) [8]: 7%
- Population Healthy Nuclei (%) [8]: 38%
- Population Hoechst High Intensity Objects (%) [8]: 4%
- Population Membrane Permeable-Phenotype (%) [8]: 7%
- Population Mitochondria Different-Phenotype (%) [8]: 56%
- Population Mitotic Cells (%) [8]: 67%
- Population Normal (%) [8]: 95%
- Population Pyknosed Nuclei (%) [8]: 53%
- Population Tubulin-Different-Phenotype (%) [8]: 88%
- Total Cell Count [8]: 186
- Population Apoptotic (%) [9]: 48%
- Population Fragmented Nuclei (%) [9]: 10%
- Population Healthy Nuclei (%) [9]: 71%
- Population Hoechst High Intensity Objects (%) [9]: 7%
- Population Membrane Permeable-Phenotype (%) [9]: 3%
- Population Mitochondria Different-Phenotype (%) [9]: 31%
- Population Mitotic Cells (%) [9]: 51%
- Population Normal (%) [9]: 92%
- Population Pyknosed Nuclei (%) [9]: 17%
- Population Tubulin-Different-Phenotype (%) [9]: 33%
- Total Cell Count [9]: 482
- Population Apoptotic (%) [10]: 10%
- Population Fragmented Nuclei (%) [10]: 4%
- Population Healthy Nuclei (%) [10]: 84%
- Population Hoechst High Intensity Objects (%) [10]: 3%
- Population Membrane Permeable-Phenotype (%) [10]: 4%
- Population Mitochondria Different-Phenotype (%) [10]: 6%
- Population Mitotic Cells (%) [10]: 90%
- Population Normal (%) [10]: 96%
- Population Pyknosed Nuclei (%) [10]: 10%
- Population Tubulin-Different-Phenotype (%) [10]: 25%
- Total Cell Count [10]: 495
- Population Apoptotic (%) [11]: 49%
- Population Fragmented Nuclei (%) [11]: 22%
- Population Healthy Nuclei (%) [11]: 48%
- Population Hoechst High Intensity Objects (%) [11]: 8%
- Population Membrane Permeable-Phenotype (%) [11]: 4%
- Population Mitochondria Different-Phenotype (%) [11]: 84%
- Population Mitotic Cells (%) [11]: 50%
- Population Normal (%) [11]: 91%
- Population Pyknosed Nuclei (%) [11]: 29%
- Population Tubulin-Different-Phenotype (%) [11]: 95%
- Total Cell Count [11]: 271
- Population Apoptotic (%) [12]: 36%
- Population Fragmented Nuclei (%) [12]: 10%
- Population Healthy Nuclei (%) [12]: 60%
- Population Hoechst High Intensity Objects (%) [12]: 5%
- Population Membrane Permeable-Phenotype (%) [12]: 10%
- Population Mitochondria Different-Phenotype (%) [12]: 38%
- Population Mitotic Cells (%) [12]: 63%
- Population Normal (%) [12]: 94%
- Population Tubulin-Different-Phenotype (%) [12]: 81%
- Total Cell Count [12]: 246
